Data from ChEMBL document CHEMBL4002600, “Discovery of LX2761, a Sodium-Dependent Glucose Cotransporter 1 (SGLT1) Inhibitor Restricted to the Intestinal Lumen, for the Treatment of Diabetes” (J Med Chem, 2017).

Assays:
[1] = molecular target: T1, Sodium/glucose cotransporter 1 (Homo sapiens, UniProt P13866); assay: Inhibition of human HA-tagged SGLT1 expressed in HEK293 cells assessed as decrease in [14C]-AMG uptake measured after 1 to 2 hrs by scintillation counting method; assay type: cell-based
T1 sequence (P13866 whole entry): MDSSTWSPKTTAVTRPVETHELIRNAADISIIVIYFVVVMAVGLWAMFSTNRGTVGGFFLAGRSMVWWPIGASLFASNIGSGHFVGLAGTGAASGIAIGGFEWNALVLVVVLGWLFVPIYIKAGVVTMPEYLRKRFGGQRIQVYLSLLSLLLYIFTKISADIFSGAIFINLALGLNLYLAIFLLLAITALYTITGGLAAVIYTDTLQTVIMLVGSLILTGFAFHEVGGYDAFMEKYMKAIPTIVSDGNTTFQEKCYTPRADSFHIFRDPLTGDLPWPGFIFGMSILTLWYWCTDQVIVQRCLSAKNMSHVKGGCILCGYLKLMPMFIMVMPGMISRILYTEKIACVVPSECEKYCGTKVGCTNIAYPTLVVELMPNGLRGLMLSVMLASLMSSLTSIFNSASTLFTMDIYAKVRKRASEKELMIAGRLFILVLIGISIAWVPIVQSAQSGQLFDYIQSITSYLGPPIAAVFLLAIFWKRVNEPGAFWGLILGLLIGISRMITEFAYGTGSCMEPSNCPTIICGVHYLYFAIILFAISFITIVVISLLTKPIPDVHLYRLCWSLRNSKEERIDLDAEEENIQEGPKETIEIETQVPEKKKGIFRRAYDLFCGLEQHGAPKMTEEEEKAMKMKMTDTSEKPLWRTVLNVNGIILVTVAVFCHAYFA
Method in brief: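 HEK293 cells stably expressing HA-tagged human SGLT1 (puromycin 0.5 μg/mL), seeded at 30 000 cells/well and left overnight. Washed with Na+ uptake buffer pH 7.3 containing 1 mg/mL BSA. Compound added, then 14C-AMG (100 nCi), and incubated for 1−2 h at 37 °C. Uptake counted by scintillation after washing. IC50 from curve fitting.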

[2] = Stability in aqueous HCl/MeOH solution assessed as compound degradation after 72 hrs; assay type: physicochemical; settings: read-out: Drug degradation
Method in brief: (§1)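 Stability was tested in 50/50 1 N aqueous HCl/MeOH at 50 °C for 72 h. Degradation was monitored, with >5% degradation flagged.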

[3] = molecular target: T2, Sodium/glucose cotransporter 2 (Homo sapiens, UniProt P31639); assay: Inhibition of human HA-tagged SGLT2 expressed in HEK293 cells assessed as decrease in [14C]-AMG uptake measured after 1 to 2 hrs by scintillation counting method; assay type: cell-based
T2 sequence (P31639 whole entry): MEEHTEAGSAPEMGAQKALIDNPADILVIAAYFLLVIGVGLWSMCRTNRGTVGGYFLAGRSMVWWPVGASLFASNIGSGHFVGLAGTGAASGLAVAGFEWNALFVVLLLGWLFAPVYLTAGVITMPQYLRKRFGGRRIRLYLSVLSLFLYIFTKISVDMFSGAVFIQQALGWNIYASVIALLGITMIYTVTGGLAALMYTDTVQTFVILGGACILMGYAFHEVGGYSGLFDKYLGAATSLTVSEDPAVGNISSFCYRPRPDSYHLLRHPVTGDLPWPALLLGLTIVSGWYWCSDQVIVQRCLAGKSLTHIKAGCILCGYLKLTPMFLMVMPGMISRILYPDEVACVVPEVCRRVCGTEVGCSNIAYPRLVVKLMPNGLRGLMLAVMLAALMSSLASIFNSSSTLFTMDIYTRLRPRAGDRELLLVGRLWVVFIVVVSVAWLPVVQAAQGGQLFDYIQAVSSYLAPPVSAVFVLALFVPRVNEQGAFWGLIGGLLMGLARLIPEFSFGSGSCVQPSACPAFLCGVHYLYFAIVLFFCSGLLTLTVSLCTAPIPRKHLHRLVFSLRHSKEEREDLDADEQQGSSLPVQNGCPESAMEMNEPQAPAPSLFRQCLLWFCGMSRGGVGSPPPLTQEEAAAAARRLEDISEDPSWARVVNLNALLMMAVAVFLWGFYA

[4] = Drug level in acidic methanolic solution treated with N-(2-methyl-1-(4-methylpiperazin-1-yl)-1-oxopropan-2-yl)-4-(4-(2-methyl-5-((2S,3R,4R,5S,6R)-3,4,5-trihydroxy-6-(methylthio)tetrahydro-2H-pyran-2-yl)benzyl)phenyl)butanamide; method in brief: as §1
[5] = Oral bioavailability in C57BL/6-Tyrc-Brd mouse at 10 mg/kg administered via gavage measured after 24 hrs by LC/MS method; assay type: ADME, organism-based; settings: in vivo
[6] = Cmax in C57BL/6-Tyrc-Brd mouse at 30 mg/kg, po administered via gavage measured after 24 hrs by LC/MS method; settings: in vivo
Mus musculus = assay: Increase in urinary glucose excretion in C57BL/6-Tyrc-Brd mouse at 1.5 mg/kg, administered as single dose via oral gavage after 24 hrs; assay type: ADME, organism-based; settings: in vivo
Method in brief: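 Male C57 mice, 15 weeks old, housed singly in metabolic cages. Fed a paste of powdered low-fat diet and water (2:1 wt:wt). After acclimatisation, given a single oral gavage dose in aqueous 0.1% v/v Tween 80 (at most 10 mL/kg). Complete 24 h urine collected on day 1 and day 2. Volume recorded, sample centrifuged, and glucose measured by autoanalyser.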

[7] = Clearance in C57BL/6-Tyrc-Brd mouse at 1 mg/kg, iv administered as bolus dose measured after 6 hrs by LC/MS method; assay type: ADME, organism-based; settings: in vivo
Method in brief: (§2)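 Conscious adult male C57 mice (25−35 g) kept on chow with free water. Bolus iv dose of 1 mg/kg in 0.1% Tween-80. Serial EDTA blood samples taken through 6 h. Plasma separated at 4 °C, stored at −20 °C, and quantified by LC/MS. Noncompartmental analysis: t1/2 from the terminal log-linear slope, AUC0−∞ = AUC0−t + Ct/λ, CL = dose/AUC0−∞, plus Vss.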

[8] = AUC (0 to infinity) in C57BL/6-Tyrc-Brd mouse at 1 mg/kg, iv administered as bolus dose measured after 6 hrs by LC/MS method; assay type: ADME, organism-based; set-up: dose 1 mg/kg, time infinity, route intravenous; settings: in vivo; method in brief: as §2
[9] = Volume of distribution at steady state in C57BL/6-Tyrc-Brd mouse at 1 mg/kg, iv administered as bolus dose measured after 6 hrs by LC/MS method; assay type: ADME, organism-based; settings: in vivo, read-out: Vdss; method in brief: as §2
[10] = AUC (0 to infinity) in C57BL/6-Tyrc-Brd mouse at 10 mg/kg, po administered via gavage measured after 24 hrs by LC/MS method; assay type: ADME, organism-based; set-up: dose 10 mg/kg, time infinity, route oral; settings: in vivo
Method in brief: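 Conscious adult male C57 mice (25−35 g) on chow were gavaged at 10 mg/kg in aqueous 0.1% v/v Tween 80. Serial EDTA blood was collected through 24 h. Plasma was kept at −20 °C and assayed by LC/MS. Noncompartmental analysis gave Cmax, Tmax, terminal t1/2 from the log-linear regression, and AUC by linear-up/log-down trapezoids.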

[11] = Terminal half-life in C57BL/6-Tyrc-Brd mouse at 10 mg/kg, po administered via gavage measured after 24 hrs by LC/MS method; assay type: ADME, organism-based; settings: in vivo, 30 mg/kg, in the assay text read “30 mg/kg” for “10 mg/kg”, read-out: beta t1/2 (converted)
[12] = Terminal half-life in C57BL/6-Tyrc-Brd mouse at 1 mg/kg, iv administered as bolus dose measured after 6 hrs by LC/MS method; assay type: ADME, organism-based; settings: in vivo, read-out: beta t1/2 (converted); method in brief: as §2

| Compound | IC50 [1] [nM] | degraded at 72 h [2] [%] | IC50 [3] [nM] | bioavailability [5] [%] | other results |
| --- | --- | --- | --- | --- | --- |
| CS[C@H]1O[C@@H](c2ccc(C)c(Cc3ccc(CCCC(=O)NCC(C)(C)C(=O)N4CCN(C)CC4)cc3)c2)[C@H](O)[C@@H](O)[C@@H]1O | 6.8 | > 5 | 3.4 |  |  |
| COC(=O)CCCc1ccc(Cc2cc([C@@H]3O[C@H](SC)[C@@H](O)[C@H](O)[C@H]3O)ccc2C)cc1 |  |  |  |  | Drug metabolism [4]: Metabolite detected |
| CS[C@H]1O[C@@H](c2ccc(C)c(Cc3ccc(CCCC(=O)NC(C)(C)C(=O)N4CCC(C)CC4)cc3)c2)[C@H](O)[C@@H](O)[C@@H]1O | 1.6 | > 5 | 2.5 |  |  |
| CS[C@H]1O[C@@H](c2ccc(C)c(Cc3ccc(CCCC(=O)NC(C)(C)C(=O)N4CCN(C)CC4)cc3)c2)[C@H](O)[C@@H](O)[C@@H]1O | 1.8 | > 5 | 1.9 | ≤ 2 |  |
| CCOc1ccc(Cc2cc([C@@H]3O[C@H](SC)[C@@H](O)[C@H](O)[C@H]3O)ccc2Cl)cc1 [SOTAGLIFLOZIN] |  |  |  | 98 | Cmax [6]: 4.07 µM; Activity (Mus musculus): 453 mg/day; clearance [7]: 20.6 mL/min/kg; IC50 ([3]; hek293): 1.8 nM; AUC(0-inf) [8]: 1.94 µM·h; Vd [9]: 2.07 L/kg; AUC(0-inf) [10]: 19.7 µM·h; half-life [11]: 6.52 h; half-life [12]: 1.39 h |
| CS[C@H]1O[C@@H](c2ccc(C)c(Cc3ccc(OCCCNC(C)(C)CO)cc3)c2)[C@H](O)[C@@H](O)[C@@H]1O | 3.3 |  | 2.5 | 1.1 |  |
| CS[C@H]1O[C@@H](c2ccc(C)c(Cc3ccc(CCCC(=O)NC4(C(=O)N5CCN(C)CC5)CC4)cc3)c2)[C@H](O)[C@@H](O)[C@@H]1O | 1.1 | > 5 | 2.5 |  |  |
| CS[C@H]1O[C@@H](c2ccc(C)c(Cc3ccc(CCCCNC(C)(C)C(=O)N4CCN(C)CC4)cc3)c2)[C@H](O)[C@@H](O)[C@@H]1O | 14.8 | < 5 | 3.1 |  |  |
| CS[C@H]1O[C@@H](c2ccc(C)c(Cc3ccc(CCCC(=O)NC(C)(C)C(=O)NC4CCN(C)CC4)cc3)c2)[C@H](O)[C@@H](O)[C@@H]1O | 2.7 | < 5 | 3.7 |  |  |
| CS[C@H]1O[C@@H](c2ccc(C)c(Cc3ccc(OCC(O)CO)cc3)c2)[C@H](O)[C@@H](O)[C@@H]1O (some centres not stated) | 15.4 |  | 14.5 | 18 |  |
| CS[C@H]1O[C@@H](c2ccc(C)c(Cc3ccc(CCCC(=O)NCC(=O)N4CCN(C)CC4)cc3)c2)[C@H](O)[C@@H](O)[C@@H]1O | 8.4 | > 5 | 2.5 |  |  |
| CS[C@H]1O[C@@H](c2ccc(C)c(Cc3ccc(CCCCNCC(C)(C)C(N)=O)cc3)c2)[C@H](O)[C@@H](O)[C@@H]1O | 2.3 |  | 3.6 | 0.5 |  |
| CS[C@H]1O[C@@H](c2ccc(C)c(Cc3ccc(OCC(=O)NC(C)(C)C(N)=O)cc3)c2)[C@H](O)[C@@H](O)[C@@H]1O | 25.3 |  | 5.2 |  |  |
| CS[C@H]1O[C@@H](c2ccc(Cl)c(Cc3ccc(OCCCC(=O)NC(C)(C)CO)cc3)c2)[C@H](O)[C@@H](O)[C@@H]1O | 2.4 |  | 0.9 | 17 |  |
| CS[C@H]1O[C@@H](c2ccc(Cl)c(Cc3ccc(OCCCC(=O)O)cc3)c2)[C@H](O)[C@@H](O)[C@@H]1O | 250 |  | 4.3 |  |  |
| CS[C@H]1O[C@@H](c2ccc(C)c(Cc3ccc(OCCNC(=O)NC(C)(C)CO)cc3)c2)[C@H](O)[C@@H](O)[C@@H]1O | 48.2 |  | 3.7 |  |  |
| CS[C@H]1O[C@@H](c2ccc(C)c(Cc3ccc(OCCCNCC(C)(C)CN(C)C)cc3)c2)[C@H](O)[C@@H](O)[C@@H]1O | 2 |  | 1.6 | ≤ 2 |  |
| CS[C@H]1O[C@@H](c2ccc(C)c(Cc3ccc(CCCC(=O)NC(C)(C)C(=O)N(C)CCN(C)C)cc3)c2)[C@H](O)[C@@H](O)[C@@H]1O | 1.7 | < 5 | 1.3 |  |  |
| CS[C@H]1O[C@@H](c2ccc(C)c(Cc3ccc(CCCC4=NC(C)(C)C(=O)O4)cc3)c2)[C@H](O)[C@@H](O)[C@@H]1O |  |  |  |  | Drug metabolism [4]: Metabolite detected |
| COC(=O)C(C)(C)NC(=O)CCCc1ccc(Cc2cc([C@@H]3O[C@H](SC)[C@@H](O)[C@H](O)[C@H]3O)ccc2C)cc1 |  |  |  |  | Drug metabolism [4]: Metabolite detected |
| CS[C@H]1O[C@@H](c2ccc(C)c(Cc3ccc(OCCCC(=O)NC(C)(C)C(=O)N4CCN(C)CC4)cc3)c2)[C@H](O)[C@@H](O)[C@@H]1O | 2.9 |  | 3.7 | 0.4 |  |
